Data reported in ChEMBL document CHEMBL3632558, “Synthesis, antimycobacterial and antibacterial activity of l-[(1R,2S)-2-fluorocyclopropyl]naphthyridone derivatives containing an oxime-functionalized pyrrolidine moiety” (2015).
Values after ≈ are worked out from the molar mass of the structure shown.

Columns and labels:
Assay type in all cases: functional
[1] = test system: Mycobacterium tuberculosis; experiment: Antimycobacterial activity against Mycobacterium tuberculosis H37Rv ATCC 27294 by alamar blue assay
How it was run: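 Microplate Alamar Blue Assay; MIC is the lowest concentration giving ≥90% reduction in fluorescence relative to the mean of replicate bacterium-only controls. MDR strain 6133 is resistant to isoniazid and rifampicin.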

Enterococcus faecium [2] = experiment: Antibacterial activity against Enterococcus faecium 14-5 after 18 to 24 hrs
How it was run: (§1)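 MIC by standard NCCLS reference procedure (M100-S11); lowest concentration of compound inhibiting visible bacterial growth after incubation at 35 °C for 18–24 h, read as complete inhibition of growth. Ciprofloxacin, levofloxacin and moxifloxacin run alongside as reference agents.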

Klebsiella pneumoniae [3] = experiment: Antibacterial activity against Klebsiella pneumoniae 14-1 after 18 to 24 hrs; how it was run: as §1
Enterococcus faecalis [4] = experiment: Antibacterial activity against Enterococcus faecalis 14-1 after 18 to 24 hrs; how it was run: as §1
[5] = test system: Staphylococcus epidermidis; experiment: Antibacterial activity against methicillin-resistant Staphylococcus epidermidis 14-37 after 18 to 24 hrs
Staphylococcus aureus [6] = experiment: Antibacterial activity against methicillin-sensitive Staphylococcus aureus 14-2 after 18 to 24 hrs; how it was run: as §1
Enterococcus faecium [7] = experiment: Antibacterial activity against Enterococcus faecium 14-1 after 18 to 24 hrs; how it was run: as §1
[8] = test system: Staphylococcus epidermidis; experiment: Antibacterial activity against methicillin-resistant Staphylococcus epidermidis 14-39 after 18 to 24 hrs
[9] = test system: Staphylococcus epidermidis; experiment: Antibacterial activity against methicillin-sensitive Staphylococcus epidermidis 14-2 after 18 to 24 hrs; how it was run: as §1
Enterococcus faecalis [10] = experiment: Antibacterial activity against Enterococcus faecalis 14-2 after 18 to 24 hrs; how it was run: as §1
[11] = test system: Staphylococcus epidermidis; experiment: Antibacterial activity against methicillin-resistant Staphylococcus epidermidis 14-21 after 18 to 24 hrs
Klebsiella pneumoniae [12] = experiment: Antibacterial activity against Klebsiella pneumoniae 14-2 after 18 to 24 hrs; how it was run: as §1
Klebsiella pneumoniae [13] = experiment: Antibacterial activity against ESBL-positive Klebsiella pneumoniae 14-18 after 18 to 24 hrs; how it was run: as §1
Streptococcus pneumoniae = experiment: Antibacterial activity against Streptococcus pneumoniae ATCC 19615 after 18 to 24 hrs; how it was run: as §1
Staphylococcus aureus [14] = experiment: Antibacterial activity against methicillin-sensitive Staphylococcus aureus 14-4 after 18 to 24 hrs; how it was run: as §1
Klebsiella pneumoniae [15] = experiment: Antibacterial activity against Klebsiella pneumoniae 14-4 after 18 to 24 hrs; how it was run: as §1
Enterococcus faecium [16] = experiment: Antibacterial activity against Enterococcus faecium 14-6 after 18 to 24 hrs; how it was run: as §1
Klebsiella pneumoniae [17] = experiment: Antibacterial activity against ESBL-positive Klebsiella pneumoniae 14-17 after 18 to 24 hrs; how it was run: as §1
[18] = test system: Staphylococcus epidermidis; experiment: Antibacterial activity against methicillin-resistant Staphylococcus epidermidis 14-22 after 18 to 24 hrs
Staphylococcus aureus [19] = experiment: Antibacterial activity against methicillin-resistant Staphylococcus aureus 14-4 after 18 to 24 hrs
Escherichia coli [20] = experiment: Antibacterial activity against Escherichia coli ATCC 25922 after 18 to 24 hrs; how it was run: as §1
Klebsiella pneumoniae [21] = experiment: Antibacterial activity against Klebsiella pneumoniae 14-3 after 18 to 24 hrs; how it was run: as §1
Klebsiella pneumoniae [22] = experiment: Antibacterial activity against ESBL-positive Klebsiella pneumoniae 14-19 after 18 to 24 hrs; how it was run: as §1
Escherichia coli [23] = experiment: Antibacterial activity against ESBL-positive Escherichia coli 14-2 after 18 to 24 hrs; how it was run: as §1
Escherichia coli [24] = experiment: Antibacterial activity against ESBL-positive Escherichia coli 14-1 after 18 to 24 hrs; how it was run: as §1
Escherichia coli [25] = experiment: Antibacterial activity against Escherichia coli 14-2 after 18 to 24 hrs; how it was run: as §1
Escherichia coli [26] = experiment: Antibacterial activity against Escherichia coli 14-1 after 18 to 24 hrs; how it was run: as §1
Enterococcus faecium [27] = experiment: Antibacterial activity against Enterococcus faecium 14-2 after 18 to 24 hrs; how it was run: as §1
Staphylococcus aureus [28] = experiment: Antibacterial activity against methicillin-sensitive Staphylococcus aureus 14-3 after 18 to 24 hrs; how it was run: as §1
Staphylococcus aureus [29] = experiment: Antibacterial activity against methicillin-sensitive Staphylococcus aureus 14-1 after 18 to 24 hrs; how it was run: as §1
Staphylococcus aureus [30] = experiment: Antibacterial activity against Staphylococcus aureus CMCC 26003 after 18 to 24 hrs; how it was run: as §1
Staphylococcus aureus [31] = experiment: Antibacterial activity against methicillin-resistant Staphylococcus aureus 14-5 after 18 to 24 hrs
Pseudomonas aeruginosa [32] = experiment: Antibacterial activity against Pseudomonas aeruginosa ATCC 27853 after 18 to 24 hrs; how it was run: as §1
Pseudomonas aeruginosa [33] = experiment: Antibacterial activity against Pseudomonas aeruginosa 14-15 after 18 to 24 hrs; how it was run: as §1
Pseudomonas aeruginosa [34] = experiment: Antibacterial activity against Pseudomonas aeruginosa 14-19 after 18 to 24 hrs; how it was run: as §1
Pseudomonas aeruginosa [35] = experiment: Antibacterial activity against Pseudomonas aeruginosa 14-14 after 18 to 24 hrs; how it was run: as §1
Pseudomonas aeruginosa [36] = experiment: Antibacterial activity against Pseudomonas aeruginosa 14-9 after 18 to 24 hrs; how it was run: as §1
Pseudomonas aeruginosa [37] = experiment: Antibacterial activity against Pseudomonas aeruginosa 14-16 after 18 to 24 hrs; how it was run: as §1

SMILES | MIC90 [1] | MIC (Enterococcus faecium [2]) | MIC (Klebsiella pneumoniae [3]) | MIC (Enterococcus faecalis [4]) | MIC [5] | MIC (Staphylococcus aureus [6]) | MIC (Enterococcus faecium [7]) | MIC [8] | MIC [9] | MIC (Enterococcus faecalis [10]) | MIC [11] | MIC (Klebsiella pneumoniae [12]) | MIC (Staphylococcus aureus [14]) | MIC (Klebsiella pneumoniae [15]) | MIC (Enterococcus faecium [16]) | MIC (Klebsiella pneumoniae [17]) | MIC [18] | MIC (Staphylococcus aureus [19]) | MIC (Klebsiella pneumoniae [21]) | MIC (Klebsiella pneumoniae [22]) | other results
NCC1CN(c2nc3c(cc2F)c(=O)c(C(=O)O)cn3[C@@H]2C[C@@H]2F)C/C1=N\OCc1ccccc1 (some centres undefined) | 0.5 µg/mL (≈ 1.03 µM) | – | – | – | – | – | – | – | – | – | – | – | – | – | – | – | – | – | – | – | –
O=C(O)c1cn(C2CC2)c2cc(N3CCNCC3)c(F)cc2c1=O [CIPROFLOXACIN] | – | 128 µg/mL (≈ 386 µM) | 32 µg/mL (≈ 96.6 µM) | 128 µg/mL (≈ 386 µM) | 128 µg/mL (≈ 386 µM) | 0.25 µg/mL (≈ 0.754 µM) | 64 µg/mL (≈ 193 µM) | 128 µg/mL (≈ 386 µM) | > 128 µg/mL | 1 µg/mL (≈ 3.02 µM) | 64 µg/mL (≈ 193 µM) | 16 µg/mL (≈ 48.3 µM) | 0.5 µg/mL (≈ 1.51 µM) | 32 µg/mL (≈ 96.6 µM) | > 128 µg/mL | 4 µg/mL (≈ 12.1 µM) | 128 µg/mL (≈ 386 µM) | > 128 µg/mL | 128 µg/mL (≈ 386 µM) | 64 µg/mL (≈ 193 µM) | MIC (Klebsiella pneumoniae [13]): 0.25 µg/mL (≈ 0.754 µM); MIC (Streptococcus pneumoniae): 2 µg/mL (≈ 6.04 µM); MIC (Escherichia coli [20]): < 0.008 µg/mL
NNC(=O)c1ccncc1 [ISONIAZID] | 0.049 µg/mL (≈ 0.357 µM) | – | – | – | – | – | – | – | – | – | – | – | – | – | – | – | – | – | – | – | –
C[C@H]1COc2c(N3CCN(C)CC3)c(F)cc3c(=O)c(C(=O)O)cn1c23.C[C@H]1COc2c(N3CCN(C)CC3)c(F)cc3c(=O)c(C(=O)O)cn1c23.O [LEVOFLOXACIN] | – | 64 µg/mL | 16 µg/mL | 128 µg/mL | 64 µg/mL | 0.25 µg/mL | 16 µg/mL | 64 µg/mL | 128 µg/mL | 1 µg/mL | 64 µg/mL | 8 µg/mL | 0.5 µg/mL | 8 µg/mL | 64 µg/mL | 4 µg/mL | 32 µg/mL | 64 µg/mL | 16 µg/mL | 64 µg/mL | MIC (Escherichia coli [23]): 8 µg/mL; MIC (Escherichia coli [24]): 2 µg/mL; MIC (Escherichia coli [25]): 4 µg/mL; MIC (Escherichia coli [26]): 4 µg/mL; MIC (Enterococcus faecium [27]): 32 µg/mL; MIC (Staphylococcus aureus [28]): 0.125 µg/mL; MIC (Staphylococcus aureus [29]): 8 µg/mL; MIC (Staphylococcus aureus [30]): 0.125 µg/mL; MIC (Staphylococcus aureus [31]): 8 µg/mL
COc1c(N2C[C@@H]3CCCN[C@@H]3C2)c(F)cc2c(=O)c(C(=O)O)cn(C3CC3)c12 [MOXIFLOXACIN] | – | 8 µg/mL (≈ 19.9 µM) | 8 µg/mL (≈ 19.9 µM) | 32 µg/mL (≈ 79.7 µM) | 8 µg/mL (≈ 19.9 µM) | 0.06 µg/mL (≈ 0.149 µM) | 8 µg/mL (≈ 19.9 µM) | 8 µg/mL (≈ 19.9 µM) | 32 µg/mL (≈ 79.7 µM) | 0.5 µg/mL (≈ 1.25 µM) | 32 µg/mL (≈ 79.7 µM) | 16 µg/mL (≈ 39.9 µM) | < 0.008 µg/mL | 16 µg/mL (≈ 39.9 µM) | 8 µg/mL (≈ 19.9 µM) | 8 µg/mL (≈ 19.9 µM) | 8 µg/mL (≈ 19.9 µM) | 16 µg/mL (≈ 39.9 µM) | 32 µg/mL (≈ 79.7 µM) | 64 µg/mL (≈ 159 µM) | MIC (Pseudomonas aeruginosa [32]): 2 µg/mL (≈ 4.98 µM); MIC (Pseudomonas aeruginosa [33]): 16 µg/mL (≈ 39.9 µM); MIC (Staphylococcus aureus [28]): < 0.008 µg/mL; MIC (Klebsiella pneumoniae [13]): 1 µg/mL (≈ 2.49 µM); MIC (Pseudomonas aeruginosa [34]): 1 µg/mL (≈ 2.49 µM); MIC (Pseudomonas aeruginosa [35]): 16 µg/mL (≈ 39.9 µM); MIC (Streptococcus pneumoniae): 0.015 µg/mL (≈ 0.0374 µM); MIC (Pseudomonas aeruginosa [36]): 4 µg/mL (≈ 9.96 µM); MIC (Staphylococcus aureus [29]): 4 µg/mL (≈ 9.96 µM); MIC (Staphylococcus aureus [30]): 0.06 µg/mL (≈ 0.149 µM); MIC (Staphylococcus aureus [31]): 8 µg/mL (≈ 19.9 µM); MIC (Pseudomonas aeruginosa [37]): 8 µg/mL (≈ 19.9 µM)
CO[C@H]1/C=C/O[C@@]2(C)Oc3c(C)c(O)c4c(O)c(c(/C=N/N5CCN(C)CC5)c(O)c4c3C2=O)NC(=O)/C(C)=C\C=C\[C@H](C)[C@H](O)[C@@H](C)[C@@H](O)[C@@H](C)[C@H](OC(C)=O)[C@@H]1C [RIFAMPIN] | 0.05 µg/mL (≈ 0.0608 µM) | – | – | – | – | – | – | – | – | – | – | – | – | – | – | – | – | – | – | – | –
